≈ marks a conversion by molar mass, not a printed value.
Columns and labels:
Trypsin = Trypsin (Homo sapiens, UniProt P07477+P07478+P35030); test: Inhibition of human trypsin; format: protein assay
Coagulation factor X [1] = biological target: Coagulation factor X (Homo sapiens, UniProt P00742); test: Binding affinity to human F10a
Prothrombin = Prothrombin (Homo sapiens, UniProt P00734); test: Inhibition of human thrombin
[2] = Volume of distribution at steady state in dog at 0.4 mg/kg, iv and 0.2 mg/kg, po; format: ADME, organism-based, Canis lupus familiaris; conditions: in vivo, read-out: Vdss
Method in brief: (§1)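 Dog pharmacokinetics from cassette (N-in-one) dosing of compounds as TFA salts: 0.4 mg/kg iv and 0.2 mg/kg po, n = 2 animals.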

[3] = Apparent permeability across Caco-2 cells; format: ADME, cell-based; conditions: human
[4] = Half life in dog at 0.2 mg/kg, po; format: ADME, organism-based, Canis lupus familiaris; set-up: dose 0.2 mg/kg, route oral; conditions: in vivo; method in brief: as §1
Oryctolagus cuniculus = species: Oryctolagus cuniculus; test: Inhibition of thrombus formation in rabbit arteriovenous shunt thrombosis model; format: functional, organism-based
[5] = (§2) Oral bioavailability in dog at 0.2 mg/kg, po; format: ADME, organism-based, Canis lupus familiaris; conditions: in vivo; method in brief: as §1
[6] = Clearance in dog at 0.4 mg/kg, iv and 0.2 mg/kg, po; format: ADME, organism-based, Canis lupus familiaris; conditions: in vivo; method in brief: as §1
Coagulation factor X [7] = biological target: T1, Coagulation factor X (Oryctolagus cuniculus, UniProt O19045); test: Binding affinity to rabbit F10a
T1 sequence (O19045 whole entry): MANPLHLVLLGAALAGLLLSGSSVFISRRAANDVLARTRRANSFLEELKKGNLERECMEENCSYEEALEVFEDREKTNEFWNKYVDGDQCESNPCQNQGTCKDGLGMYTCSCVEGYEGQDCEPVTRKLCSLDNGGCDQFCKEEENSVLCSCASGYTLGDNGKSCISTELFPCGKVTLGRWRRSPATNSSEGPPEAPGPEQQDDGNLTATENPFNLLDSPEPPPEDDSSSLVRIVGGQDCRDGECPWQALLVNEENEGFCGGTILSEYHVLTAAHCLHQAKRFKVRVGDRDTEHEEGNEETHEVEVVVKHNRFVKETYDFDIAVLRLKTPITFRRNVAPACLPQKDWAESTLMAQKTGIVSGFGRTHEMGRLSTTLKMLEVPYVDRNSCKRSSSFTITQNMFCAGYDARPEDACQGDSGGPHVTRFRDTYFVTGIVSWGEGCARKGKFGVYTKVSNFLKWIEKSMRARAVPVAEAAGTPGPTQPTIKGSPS

[8] = Half life in human liver microsomes; format: ADME, Microsome
[9] = Protein binding in human serum by equilibrium dialysis; format: ADME, cell-free; conditions: read-out: PB (converted)
[10] = Aqueos solubility in saline; format: ADME
Canis familiaris = test: as §2; format: ADME, organism-based, Canis lupus familiaris; conditions: in vivo; method in brief: as §1

Sequence of Coagulation factor X (Homo sapiens, UniProt P00742) (P00742 41-179 limits assumed): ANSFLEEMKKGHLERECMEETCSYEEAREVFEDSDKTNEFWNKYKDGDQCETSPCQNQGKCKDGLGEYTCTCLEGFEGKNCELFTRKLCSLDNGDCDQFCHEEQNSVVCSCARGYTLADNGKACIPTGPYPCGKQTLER
Sequence of Coagulation factor X (Homo sapiens, UniProt P00742) (P00742 235-488 limits assumed): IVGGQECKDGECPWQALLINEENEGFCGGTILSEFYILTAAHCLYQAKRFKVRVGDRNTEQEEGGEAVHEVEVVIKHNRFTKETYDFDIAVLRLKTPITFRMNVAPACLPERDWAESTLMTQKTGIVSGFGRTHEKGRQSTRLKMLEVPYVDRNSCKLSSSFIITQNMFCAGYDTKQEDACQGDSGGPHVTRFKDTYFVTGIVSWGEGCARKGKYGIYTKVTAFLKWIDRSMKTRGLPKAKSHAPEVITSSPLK

SMILES | Ki (Trypsin) [nM] | Ki (Coagulation factor X [1]) [nM] | Ki (Prothrombin) [nM] | Vd [2] [L/kg] | half-life [4] [h] | clearance [6] [mL/min/kg] | also measured
COc1ccc(-n2nc(C(F)(F)F)c3c2C(=O)N(c2ccc(-c4ccccc4CN4CC[C@@H](O)C4)cc2)CC3)cc1 | > 3000 | 0.18 | 330 |  |  |  | 
COc1ccc(-n2nc(N(C)C)c3c2C(=O)N(c2ccc(-c4ccccc4CN4CC[C@@H](O)C4)cc2)CC3)cc1 | > 3000 | 0.31 | 1800 |  |  |  | 
COc1ccc(-n2nc(C(N)=O)c3c2C(=O)N(c2ccc(-c4ccccc4CN4CC[C@@H](O)C4)cc2)CC3)cc1 | > 3000 | 0.07 | 140 | 1.6 | 5.6 | 5.33 | Papp [3]: 2.3 ×10⁻⁶ cm/s; IC50 (Oryctolagus cuniculus): 120 nM; bioavailability [5]: 100%
CNC(=O)c1nn(-c2ccc(OC)cc2)c2c1CCN(c1ccc(-c3ccccc3CN3CC[C@@H](O)C3)cc1)C2=O | > 3000 | 4.8 | 7000 |  |  |  | 
COc1ccc(-n2nc(C(=O)N(C)C)c3c2C(=O)N(c2ccc(-c4ccccc4CN4CC[C@@H](O)C4)cc2)CC3)cc1 | > 3000 | 1.7 | 11000 |  |  |  | 
COc1ccc(-n2nc(C(F)(F)F)c3c2C(=O)N(c2ccc(N(C)C(C)=O)cc2)CC3)cc1 |  | 0.5 | > 6300 |  |  |  | 
COc1ccc(-n2nc(C(N)=O)c3c2C(=O)N(c2ccc(N(C)C(C)=O)cc2)CC3)cc1 |  | 0.61 | 2520 | 1.7 | 0.7 | 46.7 | Ki (Coagulation factor X [7]): 2.6 nM; Papp [3]: 2.5 ×10⁻⁶ cm/s; bioavailability [5]: 56%
COc1ccc(-n2nc(C(F)(F)F)c3c2C(=O)N(c2ccc(N(C)C)cc2)CC3)cc1 |  | 6 | > 13400 |  |  |  | 
COc1ccc(-n2nc(C(F)(F)F)c3c2C(=O)N(c2ccc(N4CCCCC4)cc2)CC3)cc1 |  | 2.1 | 3900 |  |  |  | 
COc1ccc(-n2nc(C(F)(F)F)c3c2C(=O)N(c2ccc(N4CCCCCC4=O)cc2)CC3)cc1 |  | 0.47 | 3300 |  |  |  | 
COc1ccc(-n2nc(N)c3c2C(=O)N(c2ccc(-c4ccccc4CN4CC[C@@H](O)C4)cc2)CC3)cc1 | > 3000 | 6.7 | 9400 |  |  |  | 
CNCc1ccccc1-c1ccc(N2CCc3c(C(N)=O)nn(-c4ccc(OC)cc4)c3C2=O)cc1 |  | 0.14 |  | 7.4 | 7.3 | 21.7 | half-life [8]: > 1.67 h; Papp [3]: 1.7 ×10⁻⁶ cm/s; IC50 (Oryctolagus cuniculus): 445 nM; bioavailability [5]: 56%
CCN(CC)Cc1ccccc1-c1ccc(N2CCc3c(C(N)=O)nn(-c4ccc(OC)cc4)c3C2=O)cc1 |  | 0.08 |  | 6.5 | 3.7 | 40 | Papp [3]: 2.3 ×10⁻⁶ cm/s; bioavailability [5]: 20%
CCOC(=O)c1nn(-c2ccc(OC)cc2)c2c1CCN(c1ccc(-c3ccccc3CN3CC[C@@H](O)C3)cc1)C2=O | > 3000 | 3.9 | 980 |  |  |  | 
COc1ccc(-n2nc(C(N)=O)c3c2C(=O)N(c2ccc(-c4ccccc4CN4CCC(O)CC4)cc2)CC3)cc1 |  | 0.29 |  | 0.99 | 4.3 | 1.67 | Papp [3]: 4.9 ×10⁻⁶ cm/s; IC50 (Oryctolagus cuniculus): 180 nM; bioavailability [5]: 55%
COc1ccc(-n2nc(C(N)=O)c3c2C(=O)N(c2ccc(-c4ccccc4CN(CCO)CCO)cc2)CC3)cc1 |  | 0.36 |  | 1.09 | 1.8 | 8.33 | Papp [3]: 0.9 ×10⁻⁶ cm/s; bioavailability [5]: 15%
COc1ccc(-n2nc(C(=O)O)c3c2C(=O)N(c2ccc(-c4ccccc4CN4CC[C@@H](O)C4)cc2)CC3)cc1 | > 3000 | 7.6 | > 20000 |  |  |  | 
COc1ccc(-n2nc(NC(=O)OC(C)(C)C)c3c2C(=O)N(c2ccc(-c4ccccc4CN4CC[C@@H](O)C4)cc2)CC3)cc1 | > 3000 | 9.6 | 4600 |  |  |  | 
COc1ccc(-n2nc(S(C)(=O)=O)c3c2C(=O)N(c2ccc(-c4ccccc4CN4CC[C@@H](O)C4)cc2)CC3)cc1 | > 3000 | 0.25 | 180 |  |  |  | 

SMILES | Ki (Trypsin) [nM] | Ki (Coagulation factor X [1]) [nM] | Ki (Prothrombin) [nM] | Vd [2] [L/kg] | half-life [4] [h] | clearance [6] [mL/min/kg] | also measured
COc1ccc(-n2nc(C(N)=O)c3c2C(=O)N(c2ccc(-c4ccccc4CN)cc2)CC3)cc1 |  | 0.97 |  |  |  |  | Papp [3]: 1.2 ×10⁻⁶ cm/s
Nc1noc2ccc(-n3nc(C(F)(F)F)c4c3C(=O)N(c3ccc(-c5ccccc5CN5CC[C@@H](O)C5)cc3)CC4)cc12 |  |  |  | 1.6 | 5.1 | 5.83 | fraction unbound [9]: 0.03; half-life [8]: 0.7 h; IC50 (Oryctolagus cuniculus): 140 nM
COc1ccc(-n2nc(C(N)=O)c3c2C(=O)N(c2ccc(-c4ccccc4CN(C)C)cc2)CC3)cc1 |  | 0.24 |  | 6.1 | 3.6 | 33.3 | Papp [3]: 2.3 ×10⁻⁶ cm/s; IC50 (Oryctolagus cuniculus): 175 nM; bioavailability [5]: 56%
COc1ccc(-n2nc(N(C)C(=O)OC(C)(C)C)c3c2C(=O)N(c2ccc(-c4ccccc4CN4CC[C@@H](O)C4)cc2)CC3)cc1 | > 3000 | 2 | 950 |  |  |  | 
CNc1ccc(N2CCc3c(C(F)(F)F)nn(-c4ccc(OC)cc4)c3C2=O)cc1 |  | 610 | > 6300 |  |  |  | 
COc1ccc(-n2nc(C(F)(F)F)c3c2C(=O)N(c2ccc(N4CCCCC4=O)cc2)CC3)cc1 |  | 0.23 | 4400 |  |  |  | 
COc1ccc(-n2nc(C#N)c3c2C(=O)N(c2ccc(-c4ccccc4CN4CC[C@@H](O)C4)cc2)CC3)cc1 | > 3000 | 0.33 | 100 |  |  |  | 
COc1ccc(-n2nc(C(F)(F)F)c3c2C(=O)N(c2ccc(N)cc2)CC3)cc1 |  |  | > 6300 |  |  |  | 
COc1ccc(-n2nc(Cn3nccn3)c3c2C(=O)N(c2ccc(-c4ccccc4CN4CC[C@@H](O)C4)cc2)CC3)cc1 | > 3000 | 0.48 | 980 |  |  |  | 
COc1ccc(-n2nc(Cn3cncn3)c3c2C(=O)N(c2ccc(-c4ccccc4CN4CC[C@@H](O)C4)cc2)CC3)cc1 | > 3000 | 0.25 | 1900 |  |  |  | 
COc1ccc(-n2nc(Cn3cnnn3)c3c2C(=O)N(c2ccc(-c4ccccc4CN4CC[C@@H](O)C4)cc2)CC3)cc1 | > 3000 | 0.85 | 970 | 3.7 | 1.8 | 43 | Papp [3]: 0.9 ×10⁻⁶ cm/s; bioavailability [5]: 7%
COc1ccc(-n2nc(Cn3ncnn3)c3c2C(=O)N(c2ccc(-c4ccccc4CN4CC[C@@H](O)C4)cc2)CC3)cc1 | > 3000 | 1.1 | 1000 |  |  |  | 
COc1ccc(-n2nc(-c3nnn[nH]3)c3c2C(=O)N(c2ccc(-c4ccccc4CN4CC[C@@H](O)C4)cc2)CC3)cc1 | > 3000 | 0.63 | 12000 |  |  |  | 
CNc1nn(-c2ccc(OC)cc2)c2c1CCN(c1ccc(-c3ccccc3CN3CC[C@@H](O)C3)cc1)C2=O | > 3000 | 1.7 | 4800 |  |  |  | 
COc1ccc(-n2nc(C(F)(F)F)c3c2C(=O)N(c2ccc(NC(C)=O)cc2)CC3)cc1 |  | 180 | > 6300 |  |  |  | 
COc1ccc(-n2nc(Cn3ccnn3)c3c2C(=O)N(c2ccc(-c4ccccc4CN4CC[C@@H](O)C4)cc2)CC3)cc1 | > 3000 | 0.67 | 12000 | 4.9 | 2.8 | 41.2 | Papp [3]: 1.6 ×10⁻⁶ cm/s; bioavailability [5]: 24%
COc1ccc(-n2nc(C(N)=O)c3c2C(=O)N(c2ccc(-c4ccccc4CN4CCCC4)cc2)CC3)cc1 |  | 0.3 |  | 5.6 | 3.5 | 25 | Papp [3]: 3.5 ×10⁻⁶ cm/s; bioavailability [5]: 53%
COc1ccc(-n2nc(C(N)=O)c3c2C(=O)N(c2ccc(N4CCCCC4=O)cc2)CC3)cc1 [APIXABAN] |  |  |  | 0.2 | 5.8 | 0.333 | Ki (Coagulation factor X [7]): 0.17 nM; IC50 (Oryctolagus cuniculus): 329 nM; bioavailability [5]: 58%; solubility [10]: 50 µg/mL (≈ 109 µM)
CN(C)Cc1nccn1-c1ccc(NC(=O)c2cc(C(F)(F)F)nn2-c2ccc3onc(N)c3c2)c(F)c1 [RAZAXABAN] |  |  |  | 3.4 | 5.3 |  | fraction unbound [9]: 0.09; half-life [8]: 0.633 h; F (Canis familiaris): 84%

— ChEMBL document CHEMBL1137566 (J Med Chem, 2007)
